Experimental data as given in ChEMBL document CHEMBL4477182, “Evaluation of the Intestinal Absorption Mechanism of Casearin X in Caco-2 Cells with Modified Carboxylesterase Activity” (J Nat Prod, 2016).

Assays:
[1] = Permeability from apical to basolateral side in human Caco2 cells assessed as drug recovery at 2 uM after 60 mins in absence of CES inhibitor BNPP by LC-MS method; assay type: ADME, cell-based; conditions: Caco-2, read-out: Drug recovery
Summary of the method: (§1)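 Caco-2 monolayers grown 19−21 days on Transwell inserts. Pretreated 40 min at 37 °C with 200 μM BNPP in HBSS on both sides, or sham HBSS, then 40 min DMEM washout. Monolayers with TEER >250 Ω cm2 were dosed at 2 μM (1% DMSO) on the donor side; basolateral buffer had 4% FBS. Shaken at 37 °C. Buffer, cell and plastic extracts at 10, 60 and 120 min were measured by LC-MS for total recovery; mean(SD), n = 3.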

[2] = Permeability from apical to basolateral side in human Caco2 cells assessed as drug recovery at 2 uM after 60 mins in presence of CES inhibitor BNPP by LC-MS method; assay type: ADME, cell-based; conditions: Caco-2, with BNPP (CES inhibitor), concentration not stated, read-out: Drug recovery; summary of the method: as §1
CE2 (cocaine esterase) [3] = target: T1, CE2 (cocaine esterase) (Homo sapiens, UniProt O00748); test: Drug metabolism assessed as human CE2-mediated compound hydrolysis by measuring compound half life at 1 uM incubated for 30 mins by LC-MS analysis; assay type: ADME; conditions: human CE2 enzyme
T1 sequence (O00748 whole entry): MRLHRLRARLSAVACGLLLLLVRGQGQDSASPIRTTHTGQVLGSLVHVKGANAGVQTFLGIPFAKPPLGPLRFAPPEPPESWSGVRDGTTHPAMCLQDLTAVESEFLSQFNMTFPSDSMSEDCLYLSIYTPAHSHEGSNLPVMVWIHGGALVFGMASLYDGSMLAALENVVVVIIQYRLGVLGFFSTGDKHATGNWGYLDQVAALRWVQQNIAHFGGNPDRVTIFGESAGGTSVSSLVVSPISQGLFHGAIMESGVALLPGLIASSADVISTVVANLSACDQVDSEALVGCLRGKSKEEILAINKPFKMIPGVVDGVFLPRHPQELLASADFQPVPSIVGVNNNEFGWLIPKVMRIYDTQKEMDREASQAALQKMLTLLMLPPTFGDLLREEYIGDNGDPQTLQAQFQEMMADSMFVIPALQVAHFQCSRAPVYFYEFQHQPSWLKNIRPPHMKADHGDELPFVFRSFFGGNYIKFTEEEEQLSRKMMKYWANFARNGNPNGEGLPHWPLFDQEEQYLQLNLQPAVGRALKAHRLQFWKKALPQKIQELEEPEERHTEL
Summary of the method: (§2)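 Purified human hCE2 (0.2 μg/mL) in 90 mM KH2PO4, 40 mM KCl, pH 7.3, preincubated 5 min at 37 °C. Reaction started with 1 μM substrate (0.1% DMSO final) and sampled every 5 min to 30 min, in triplicate. Quenched with ice-cold acetonitrile and quantified by LC-MS (SIM, m/z 555 Na adduct). Half-life = ln 2 / slope of ln % remaining versus time.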

[4] = Permeability from apical to basolateral side in human Caco2 cells assessed as drug recovery at 2 uM after 10 mins in absence of CES inhibitor BNPP by LC-MS method; assay type: ADME, cell-based; conditions: Caco-2, read-out: Drug recovery; summary of the method: as §1
[5] = Cytotoxicity against human Caco2 cells assessed as cell viability at 1 uM after 5 hrs by MTT assay relative to control; assay type: cell-based; conditions: Caco-2 cells, read-out: Activity
Summary of the method: (§3)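 Caco-2 cells (passage 60−65) seeded at 1.14 × 10^5 cells/cm2, grown 24 h, then exposed in transport buffer (pH 7.4) to 1, 2, 3, 4, 5 and 10 μM for 5 h at 37 °C, 8% CO2. After a DPBS wash, MTT was added for 2 h. A 1% DMSO blank gave background. n = 18; ANOVA with Bonferroni test.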

Caco-2 = test: Cytotoxicity against human Caco2 cells assessed as reduction in cell viability after 5 hrs by MTT assay; assay type: cell-based; conditions: caco-2, 5 h; summary of the method: as §3
[6] = Permeability from apical to basolateral side in human Caco2 cells assessed as drug recovery at 2 uM after 10 mins in presence of CES inhibitor BNPP by LC-MS method; assay type: ADME, cell-based; conditions: Caco-2, with BNPP (CES inhibitor), concentration not stated, read-out: Drug recovery; summary of the method: as §1
[7] = Cytotoxicity against human Caco2 cells assessed as cell viability at 2 uM after 5 hrs by MTT assay relative to control; assay type: cell-based; conditions: Caco-2 cells, read-out: Activity; summary of the method: as §3
[8] = Permeability from apical to basolateral side in human Caco2 cells assessed as drug recovery at 2 uM after 120 mins in absence of CES inhibitor BNPP by LC-MS method; assay type: ADME, cell-based; conditions: Caco-2, read-out: Drug recovery; summary of the method: as §1
[9] = Permeability from apical to basolateral side in human Caco2 cells assessed as drug recovery at 2 uM after 120 mins in presence of CES inhibitor BNPP by LC-MS method; assay type: ADME, cell-based; conditions: Caco-2, with BNPP (CES inhibitor), concentration not stated, read-out: Drug recovery; summary of the method: as §1
CE2 (cocaine esterase) [10] = target: T1, CE2 (cocaine esterase); test: Drug metabolism assessed as human CE2-mediated compound hydrolysis at 1 uM incubated for 30 mins measured every 5 mins by LC-MS analysis; assay type: ADME; conditions: human CE2 enzyme, read-out: Drug metabolism; summary of the method: as §2
Cocaine esterase = target: T2, Cocaine esterase (Homo sapiens, UniProt O00748); test: Drug metabolism assessed as human CE2-mediated compound hydrolysis by measuring specific activity of enzyme per mg of protein at 1 uM incubated for 30 mins; assay type: ADME; conditions: 0.5 h; summary of the method: as §2
T2 sequence (O00748 whole entry): T1 sequence (O00748 whole entry)

[11] = Permeability from basolateral to apical side in human Caco2 cells assessed as drug recovery at 2 uM after 10 mins in presence of CES inhibitor BNPP by LC-MS method; assay type: ADME, cell-based; conditions: Caco-2, with BNPP (CES inhibitor), concentration not stated, read-out: Drug recovery; summary of the method: as §1
[12] = Permeability from basolateral to apical side in human Caco2 cells assessed as drug recovery at 2 uM after 10 mins in absence of CES inhibitor BNPP by LC-MS method; assay type: ADME, cell-based; conditions: Caco-2, read-out: Drug recovery; summary of the method: as §1
[13] = Permeability from basolateral to apical side in human Caco2 cells assessed as drug recovery at 2 uM after 120 mins in absence of CES inhibitor BNPP by LC-MS method; assay type: ADME, cell-based; conditions: Caco-2, read-out: Drug recovery; summary of the method: as §1
[14] = Permeability from basolateral to apical side in human Caco2 cells assessed as drug recovery at 2 uM after 60 mins in presence of CES inhibitor BNPP by LC-MS method; assay type: ADME, cell-based; conditions: Caco-2, with BNPP (CES inhibitor), concentration not stated, read-out: Drug recovery; summary of the method: as §1
[15] = Permeability from basolateral to apical side in human Caco2 cells assessed as drug recovery at 2 uM after 60 mins in absence of CES inhibitor BNPP by LC-MS method; assay type: ADME, cell-based; conditions: Caco-2, read-out: Drug recovery; summary of the method: as §1
[16] = Permeability from basolateral to apical side in human Caco2 cells assessed as drug recovery at 2 uM after 120 mins in presence of CES inhibitor BNPP by LC-MS method; assay type: ADME, cell-based; conditions: Caco-2, with BNPP (CES inhibitor), concentration not stated, read-out: Drug recovery; summary of the method: as §1

**Q.** What does the source list for `C=C/C(C)=C\C[C@]1(C)[C@H](C)C[C@H](O)[C@@]23C(=C[C@H](OC(=O)CCC)C[C@@H]12)[C@@H](OC(=O)CCC)O[C@H]3OC(C)=O`?
**A.** recovery at 1 h, 2 µM [1]: 33.3%; recovery at 1 h, 2 µM [2]: 87.2%; half-life at 1 µM (CE2 (cocaine esterase) [3]): 49.5 min; recovery at 10 min, 2 µM [4]: 68.4%; viability at 5 h, 1 µM [5]: 98.9%; Activity (Caco-2): Dose-dependent effect; recovery at 10 min, 2 µM [6]: 85.4%; viability at 5 h, 2 µM [7]: 97.9%; recovery at 2 h, 2 µM [8]: 12%; recovery at 2 h, 2 µM [9]: 87.4%; metabolised at 0.5 h, 1 µM (CE2 (cocaine esterase) [10]): 30%; Drug metabolism (Cocaine esterase): 55.8 pmol/min; recovery at 10 min, 2 µM [11]: 93.9%; recovery at 10 min, 2 µM [12]: 74.4%; recovery at 2 h, 2 µM [13]: 27.6%; recovery at 1 h, 2 µM [14]: 89.3%; recovery at 1 h, 2 µM [15]: 46.5%; recovery at 2 h, 2 µM [16]: 92.9%
